Consider 18 compounds from publication PMC3625046 (Bioorganic & medicinal chemistry letters, 2013).

As a reminder, the inhibition is how much of the control response was suppressed. What is called IC50 is the concentration that inhibits the measured activity by half.

Data set [1] deals with human foreskin fibroblasts. As to the kind of experiment: Toxicity to human foreskin fibroblasts. It is filed as cell-based.
Data set [2] deals with T. gondii (Pru strain expressing firefly luciferase). Kind of data set: T. gondii murine infection model. It is filed as in vivo, mice. Summed up:
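Mice infected intraperitoneally with 2x10⁴ Pru-strain T. gondii tachyzoites expressing firefly luciferase. Animals imaged daily by bioluminescence after intraperitoneal luciferin (3mg). Parasite burden in treated mice compared with a DMSO control group on day 6 post-infection. Three separate replicate experiments, analysed singly and pooled; ANOVA with group and run as factors.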

The test system of data set [3] is P. falciparum strain D6 (CDC/Sierra Leone). Kind of data set: SYBR Green assay, P. falciparum strain D6. It is filed as cell-based, Plasmodium falciparum. Conditions: chloroquine sensitive D6 strain.
Data set [4] concerns P. falciparum strain TM91C235 (WRAIR, Thailand; chloroquine resistant). Kind of data set: SYBR Green assay, P. falciparum strain C235. It is filed as cell-based, Plasmodium falciparum.
The target in data set [5] is T1, Toxoplasma gondii enoyl reductase (TgENR) (Toxoplasma gondii, UniProt Q6UCJ9).
T1 sequence (Q6UCJ9 28-417): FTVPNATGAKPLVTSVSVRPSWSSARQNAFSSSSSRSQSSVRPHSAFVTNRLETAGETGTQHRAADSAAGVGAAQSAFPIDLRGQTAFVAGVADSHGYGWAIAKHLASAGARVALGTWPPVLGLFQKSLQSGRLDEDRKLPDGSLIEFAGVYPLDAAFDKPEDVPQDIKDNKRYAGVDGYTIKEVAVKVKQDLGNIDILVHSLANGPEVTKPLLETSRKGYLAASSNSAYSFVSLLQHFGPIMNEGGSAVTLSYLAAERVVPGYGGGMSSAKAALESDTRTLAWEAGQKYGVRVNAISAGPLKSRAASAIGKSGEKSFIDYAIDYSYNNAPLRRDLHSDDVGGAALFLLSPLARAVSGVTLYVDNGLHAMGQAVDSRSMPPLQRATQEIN
As to the kind of experiment: TgENR enzyme assay. It is filed as biochemical. Conditions: read-out: Inhibition (%) at 1 µM.

For data set [6], the system named is Toxoplasma gondii. Conditions: read-out: IC50, growth of T. gondii parasites; cited from earlier work.

Regarding `Oc1cc(Cl)ccc1Oc1ccc2ccccc2c1` [Compound 2], the Toxicity in data set [1] is recorded as over 10 µM.

Turning to `Oc1cc(Cl)ccc1Oc1ccc(C(F)(F)F)cc1Cl` [Compound 3], in data set [1], the Toxicity was over 10 µM. Turning to `CN1CCN(c2ccc(Oc3ccc(Cl)cc3O)cc2)CC1` [Compound 5a], in data set [1], the Toxicity is reported as over 10 µM. `Oc1cc(Cl)ccc1Oc1ccc(N2CCOCC2)cc1` [Compound 5b] had a Toxicity in data set [1] of over 10 µM. `CC(=O)N1CCN(c2ccc(Oc3ccc(Cl)cc3O)cc2)CC1` [Compound 5c] registered a Toxicity in data set [1] of over 10 µM. The “efficacy at lower dose” value in data set [2] (50mg/kg) is “not effective”. The “toxicity in infected mice” value in data set [2] (75mg/kg, by the seventh day after infection) was “toxic”. In addition, the “solubility of higher dose” value in data set [2] (100mg/kg) was “not completely soluble”. In addition, in data set [3], the “activity against P. falciparum D6” value is “inactive”. In addition, the “activity against P. falciparum C235” value in data set [4] was “inactive”. `CN1CCN(Cc2ccc(Oc3ccc(Cl)cc3O)cc2)CC1` [Compound 5d] came in with a Toxicity in data set [1] of over 10 µM. For the compound `O=S(=O)(c1ccc(Oc2ccc(Cl)cc2O)cc1)N1CCCC1` [Compound 7a], the Toxicity in data set [1] was over 10 µM. `O=S(=O)(c1ccc(Oc2ccc(Cl)cc2O)cc1)N1CCCCC1` [Compound 7b]: in data set [1], the Toxicity is reported as over 10 µM. With `Cn1cc(C(=O)Nc2ccc(Cl)cc2O)c(C(F)(F)F)n1` [Compound 10], the Toxicity in data set [1] is listed as over 10 µM. `CNC(=O)c1ccc(Oc2ccc(Cl)cc2O)o1` [Compound 14a] came in with a Toxicity in data set [1] of over 10 µM. The compound `Cc1cc(NC(=O)c2ccc(Oc3ccc(Cl)cc3O)o2)no1` [Compound 14b] returned a Toxicity in data set [1] of over 10 µM.

Compound `CC(=O)N1CCN(C(=O)c2ccc(Oc3ccc(Cl)cc3O)o2)CC1` [Compound 14c] gave a Toxicity in data set [1] of over 10 µM. In data set [1], `O=C(O)c1ccc(Oc2ccc(Cl)cc2O)s1` [Compound 16] displayed a Toxicity of over 10 µM. The same measure, in the same setting: with `CC(C)(C)OC(=O)N1CCN(C(=O)c2ccc(Oc3ccc(Cl)cc3O)s2)CC1` [Compound 17b] the figure was over 10 µM.

With `O=C(c1ccc(Oc2ccc(Cl)cc2O)s1)N1CCNCC1` [Compound 17c], the Toxicity in data set [1] is over 10 µM. In data set [1], `CC(=O)N1CCN(Cc2ccc(Oc3ccc(Cl)cc3O)s2)CC1` [Compound 18] gave a Toxicity of over 10 µM. As to `Oc1cc(Cl)ccc1Oc1ccc2ncccc2c1` [Compound 19], the Toxicity in data set [1] was over 10 µM. On to `Oc1cc(Cl)ccc1Oc1ccc(Cl)cc1Cl` [Triclosan], for which the Toxicity in data set [1] is on record as over 10 µM. Moreover, the inhibition at 1 µM in data set [5] worked out at 98%. In addition, in data set [6], the IC50 was about 200 nM.
